Results from ChEMBL document CHEMBL4350961, “Discovery of Pyrrolo[3,2- d]pyrimidin-4-one Derivatives as a New Class of Potent and Cell-Active Inhibitors of P300/CBP-Associated Factor Bromodomain” (J Med Chem, 2019).
Calls of active or inactive are those of the source. No cut-off for these calls is given here.

Assays:
[1] = target: Ephrin type-B receptor 4 (Homo sapiens) (UniProt P54760); assay: Inhibition of recombinant human EphB4 (561 to end residues) at 10 uM using poly (Glu, Tyr) 4:1 as substrate measured after 40 mins in presence of [gamma33P]ATP by scintillation counting method
[2] = Oral bioavailability in Sprague-Dawley rat at 10 mg/kg administered via gavage by LC-MS/MS analysis; format: ADME, organism-based; conditions: in vivo
Mus musculus [3] = species: Mus musculus; assay: Inhibition of recombinant full-length mouse PI3K p110beta/p85alpha R123L mutant at 10 uM using phosphatidylinositol-4, 5-bisphosphate as substrate measured after 40 mins by HTRF assay
[4] = target: Dual specificity protein kinase CLK3 (Homo sapiens) (UniProt P49761); assay: Inhibition of recombinant full-length human CLK3 at 10 uM using ERMRPRKRQGSVRRRV as substrate measured after 40 mins in presence of [gamma33P]ATP by scintillation counting method
[5] = tested on: PI3-kinase p110-alpha/p85-alpha (Homo sapiens), P27986+P42336 [H1047R]; assay: Inhibition of recombinant full-length human PI3K p110alpha/p85alpha H1047R mutant at 10 uM using phosphatidylinositol-4, 5-bisphosphate as substrate measured after 40 mins by fluorescence assay; format: protein-complex assay
[6] = target: Homeodomain-interacting protein kinase 3 (Homo sapiens) (UniProt Q9H422); assay: Inhibition of recombinant human HIPK3 (161 to 562 residues) at 10 uM using myelin basic protein as substrate measured after 40 mins in presence of [gamma33P]ATP by scintillation counting method
Chain of Homeodomain-interacting protein kinase 3 (Homo sapiens) (Q9H422 whole entry, looked up, the tested form may be a part, canonical isoform): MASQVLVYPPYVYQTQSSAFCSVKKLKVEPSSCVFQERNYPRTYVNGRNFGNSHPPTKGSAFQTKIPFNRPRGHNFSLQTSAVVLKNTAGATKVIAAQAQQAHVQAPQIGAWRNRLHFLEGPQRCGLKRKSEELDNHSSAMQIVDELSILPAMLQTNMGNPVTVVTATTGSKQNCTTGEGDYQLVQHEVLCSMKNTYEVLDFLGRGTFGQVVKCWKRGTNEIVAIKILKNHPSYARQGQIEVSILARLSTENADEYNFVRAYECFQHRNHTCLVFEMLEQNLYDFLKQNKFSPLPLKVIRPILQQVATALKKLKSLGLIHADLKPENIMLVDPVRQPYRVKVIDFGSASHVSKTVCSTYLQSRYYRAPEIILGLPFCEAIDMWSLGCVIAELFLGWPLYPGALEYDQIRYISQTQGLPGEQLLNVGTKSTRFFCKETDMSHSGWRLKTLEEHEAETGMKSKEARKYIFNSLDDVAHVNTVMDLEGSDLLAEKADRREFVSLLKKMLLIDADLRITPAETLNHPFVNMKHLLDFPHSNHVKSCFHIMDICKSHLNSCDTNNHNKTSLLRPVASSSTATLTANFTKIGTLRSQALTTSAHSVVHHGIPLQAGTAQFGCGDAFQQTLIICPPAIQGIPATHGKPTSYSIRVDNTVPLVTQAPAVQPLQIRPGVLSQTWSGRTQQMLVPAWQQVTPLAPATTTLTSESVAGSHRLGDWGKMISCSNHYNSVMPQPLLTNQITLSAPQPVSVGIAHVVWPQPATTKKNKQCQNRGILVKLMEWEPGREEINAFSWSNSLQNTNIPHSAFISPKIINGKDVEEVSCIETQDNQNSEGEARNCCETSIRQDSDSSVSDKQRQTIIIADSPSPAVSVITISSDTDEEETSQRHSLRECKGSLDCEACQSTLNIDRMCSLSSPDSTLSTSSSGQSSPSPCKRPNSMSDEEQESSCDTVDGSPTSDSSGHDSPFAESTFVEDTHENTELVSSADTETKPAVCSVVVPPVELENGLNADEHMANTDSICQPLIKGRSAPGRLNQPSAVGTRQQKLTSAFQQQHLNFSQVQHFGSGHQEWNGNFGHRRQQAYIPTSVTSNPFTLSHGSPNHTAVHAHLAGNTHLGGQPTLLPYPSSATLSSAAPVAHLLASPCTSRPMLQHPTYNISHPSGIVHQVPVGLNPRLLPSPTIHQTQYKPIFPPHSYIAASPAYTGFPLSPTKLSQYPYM

[7] = target: Bromodomain-containing protein 4 (Homo sapiens) (UniProt O60885); assay: Binding affinity to human partial length BRD4 bromodomain 2 long isoform (K333 to E460 residues) expressed in bacterial expression system at 1 uM by BROMOscan assay
Method in brief: (§1)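 BROMOscan bromodomain cross-screen run by an outside service, compound at 1 µM against 32 recombinant bromodomains. Binding given as percent of control.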

[8] = target: Serine/threonine-protein kinase Nek7 (Homo sapiens) (UniProt Q8TDX7); assay: Inhibition of recombinant human NEK7 (2 to end residues) at 10 uM using FLAKSFGSPNRAYKK as substrate measured after 40 mins in presence of [gamma33P]ATP by scintillation counting method
Chain of Serine/threonine-protein kinase Nek7 (Homo sapiens) (Q8TDX7 whole entry, looked up): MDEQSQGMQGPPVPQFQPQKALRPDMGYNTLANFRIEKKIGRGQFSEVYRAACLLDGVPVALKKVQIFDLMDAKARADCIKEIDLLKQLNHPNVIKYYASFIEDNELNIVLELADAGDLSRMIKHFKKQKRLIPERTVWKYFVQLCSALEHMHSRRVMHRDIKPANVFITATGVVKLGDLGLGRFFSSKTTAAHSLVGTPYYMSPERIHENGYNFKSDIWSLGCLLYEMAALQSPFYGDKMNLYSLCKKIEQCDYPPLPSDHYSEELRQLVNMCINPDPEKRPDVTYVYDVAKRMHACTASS

[9] = tested on: TGF-beta receptor type-1 (Homo sapiens), P36897 [T204D]; assay: Inhibition of human TGFBR1 T204D mutant (200 to end residues) using casein as substrate measured after 40 mins in presence of [gamma33P]ATP by scintillation counting method
[10] = target: Histone acetyltransferase p300 (Homo sapiens) (UniProt Q09472); assay: Binding affinity to human partial length EP300 (A1040 to G1161 residues) expressed in bacterial expression system at 1 uM by BROMOscan assay; method in brief: as §1
[11] = target: Mitogen-activated protein kinase kinase kinase 20 (Homo sapiens) (UniProt Q9NYL2); assay: Inhibition of recombinant full-length human ZAK at 10 uM using MBP as substrate measured after 40 mins in presence of [gamma33P]ATP by scintillation counting method
Mus musculus [12] = species: Mus musculus; assay: Inhibition of recombinant full-length mouse PI3K p110alpha/p85alpha H1047R mutant at 10 uM using phosphatidylinositol-4, 5-bisphosphate as substrate measured after 40 mins by HTRF assay
[13] = target: Ephrin type-A receptor 1 (Homo sapiens) (UniProt P21709); assay: Inhibition of recombinant human EphA1 (568 to end residues) at 10 uM using KKKSPGEYVNIEF as substrate measured after 40 mins in presence of [gamma33P]ATP by scintillation counting method
[14] = target: Misshapen-like kinase 1 (Homo sapiens) (UniProt Q8N4C8); assay: Inhibition of recombinant human MINK (1 to 310 residues) at 10 uM using myelin basic protein as substrate measured after 40 mins in presence of [gamma33P]ATP by scintillation counting method
Chain of Misshapen-like kinase 1 (Homo sapiens) (Q8N4C8 whole entry, looked up, the tested form may be a part): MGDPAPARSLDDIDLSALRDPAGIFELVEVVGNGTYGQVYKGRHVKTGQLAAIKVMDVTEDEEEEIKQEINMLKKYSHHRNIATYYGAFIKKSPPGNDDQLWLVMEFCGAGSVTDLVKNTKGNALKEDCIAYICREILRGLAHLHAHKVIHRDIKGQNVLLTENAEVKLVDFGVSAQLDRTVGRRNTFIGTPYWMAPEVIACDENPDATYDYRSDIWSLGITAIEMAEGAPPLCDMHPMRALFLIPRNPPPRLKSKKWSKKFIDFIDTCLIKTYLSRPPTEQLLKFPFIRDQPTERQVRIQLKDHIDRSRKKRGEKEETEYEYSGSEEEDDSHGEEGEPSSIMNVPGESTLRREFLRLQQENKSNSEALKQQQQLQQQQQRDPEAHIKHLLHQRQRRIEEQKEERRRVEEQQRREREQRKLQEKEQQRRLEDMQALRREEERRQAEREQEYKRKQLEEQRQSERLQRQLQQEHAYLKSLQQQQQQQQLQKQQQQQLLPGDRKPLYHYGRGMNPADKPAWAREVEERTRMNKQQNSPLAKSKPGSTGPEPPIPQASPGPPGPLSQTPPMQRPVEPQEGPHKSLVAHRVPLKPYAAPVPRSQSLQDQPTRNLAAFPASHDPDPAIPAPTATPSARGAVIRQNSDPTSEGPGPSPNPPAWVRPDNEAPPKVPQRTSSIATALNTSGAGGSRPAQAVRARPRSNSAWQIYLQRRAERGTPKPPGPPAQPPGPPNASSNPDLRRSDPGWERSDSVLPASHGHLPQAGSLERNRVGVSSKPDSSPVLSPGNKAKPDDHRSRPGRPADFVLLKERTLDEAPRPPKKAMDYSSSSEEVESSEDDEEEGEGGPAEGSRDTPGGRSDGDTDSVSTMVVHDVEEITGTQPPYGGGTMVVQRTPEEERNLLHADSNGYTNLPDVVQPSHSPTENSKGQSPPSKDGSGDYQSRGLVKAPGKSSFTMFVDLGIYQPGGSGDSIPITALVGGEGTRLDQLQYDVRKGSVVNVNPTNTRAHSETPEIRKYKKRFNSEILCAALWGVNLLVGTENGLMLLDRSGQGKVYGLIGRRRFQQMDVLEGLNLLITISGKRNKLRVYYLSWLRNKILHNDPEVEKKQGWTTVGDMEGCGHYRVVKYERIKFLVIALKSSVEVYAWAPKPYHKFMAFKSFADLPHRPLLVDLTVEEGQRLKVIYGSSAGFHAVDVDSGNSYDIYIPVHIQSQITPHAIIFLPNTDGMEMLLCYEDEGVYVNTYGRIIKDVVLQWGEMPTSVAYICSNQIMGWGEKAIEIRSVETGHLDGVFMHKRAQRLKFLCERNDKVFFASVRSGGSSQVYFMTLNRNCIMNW

[15] = target: Tyrosine-protein kinase JAK2 (Homo sapiens) (UniProt O60674); assay: Inhibition of recombinant human JAK2 (808 to end residues) at 10 uM using KTFCGTPEYLAPEVRREPRILSEEEQEMFRDFDYIADWC as substrate measured after 40 mins in presence of [gamma33P]ATP by scintillation counting method
[16] = target: Serine/threonine-protein kinase DCLK2 (Homo sapiens) (UniProt Q8N568); assay: Inhibition of recombinant human DCAMKL2 (376 to end residues) at 10 uM using KKLNRTLSFAEPG as substrate measured after 40 mins in presence of [gamma33P]ATP by scintillation counting method
[17] = target: Bromodomain adjacent to zinc finger domain protein 2B (Homo sapiens) (UniProt Q9UIF8); assay: Binding affinity to human N-terminal His-tagged BAZ2B assessed as change in melting temperature at 10 uM by SYPRO orange dye-based fluorescence assay
Method in brief: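 Thermal shift with His-tagged human bromodomain at 2 μM final in 10 mM HEPES pH 7.5, 500 mM NaCl. Compound at 10 μM final with 0.1% DMSO; SYPRO Orange at 1:1000. Equilibrated 3 min at 25 °C, then heated from 25 to 95 °C at 1 °C/min. Melting temperature shift taken from fluorescence; at least duplicate.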

Homo sapiens = species: Homo sapiens; assay: Inhibition of recombinant human PRAK R291E mutant at 10 uM using KKLRRTLSVA as substrate measured after 40 mins in presence of [gamma33P]ATP by scintillation counting method
[18] = target: Calcium/calmodulin-dependent protein kinase type 1G (Homo sapiens) (UniProt Q96NX5); assay: Inhibition of human CaMK1gamma
Method in brief: (§2)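 Kinase panel of 422 kinases screened by Eurofins KinaseProfiler at a single test-compound concentration of 10 µM.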

[19] = target: STE20-like serine/threonine-protein kinase (Homo sapiens) (UniProt Q9H2G2); assay: Inhibition of human SLK (1 to 373 residues) using RLGRDKYKTLRQIRQ as substrate measured after 40 mins in presence of [gamma33P]ATP by scintillation counting method; method in brief: as §2
[20] = target: Activated CDC42 kinase 1 (Homo sapiens) (UniProt Q07912); assay: Inhibition of recombinant human ACK1 (1 to 389 residues) at 10 uM using EFPIYDFLPAKKK as substrate measured after 40 mins in presence of [gamma33P]ATP by scintillation counting method
Chain of Activated CDC42 kinase 1 (Homo sapiens) (Q07912 whole entry, looked up, the tested form may be a part): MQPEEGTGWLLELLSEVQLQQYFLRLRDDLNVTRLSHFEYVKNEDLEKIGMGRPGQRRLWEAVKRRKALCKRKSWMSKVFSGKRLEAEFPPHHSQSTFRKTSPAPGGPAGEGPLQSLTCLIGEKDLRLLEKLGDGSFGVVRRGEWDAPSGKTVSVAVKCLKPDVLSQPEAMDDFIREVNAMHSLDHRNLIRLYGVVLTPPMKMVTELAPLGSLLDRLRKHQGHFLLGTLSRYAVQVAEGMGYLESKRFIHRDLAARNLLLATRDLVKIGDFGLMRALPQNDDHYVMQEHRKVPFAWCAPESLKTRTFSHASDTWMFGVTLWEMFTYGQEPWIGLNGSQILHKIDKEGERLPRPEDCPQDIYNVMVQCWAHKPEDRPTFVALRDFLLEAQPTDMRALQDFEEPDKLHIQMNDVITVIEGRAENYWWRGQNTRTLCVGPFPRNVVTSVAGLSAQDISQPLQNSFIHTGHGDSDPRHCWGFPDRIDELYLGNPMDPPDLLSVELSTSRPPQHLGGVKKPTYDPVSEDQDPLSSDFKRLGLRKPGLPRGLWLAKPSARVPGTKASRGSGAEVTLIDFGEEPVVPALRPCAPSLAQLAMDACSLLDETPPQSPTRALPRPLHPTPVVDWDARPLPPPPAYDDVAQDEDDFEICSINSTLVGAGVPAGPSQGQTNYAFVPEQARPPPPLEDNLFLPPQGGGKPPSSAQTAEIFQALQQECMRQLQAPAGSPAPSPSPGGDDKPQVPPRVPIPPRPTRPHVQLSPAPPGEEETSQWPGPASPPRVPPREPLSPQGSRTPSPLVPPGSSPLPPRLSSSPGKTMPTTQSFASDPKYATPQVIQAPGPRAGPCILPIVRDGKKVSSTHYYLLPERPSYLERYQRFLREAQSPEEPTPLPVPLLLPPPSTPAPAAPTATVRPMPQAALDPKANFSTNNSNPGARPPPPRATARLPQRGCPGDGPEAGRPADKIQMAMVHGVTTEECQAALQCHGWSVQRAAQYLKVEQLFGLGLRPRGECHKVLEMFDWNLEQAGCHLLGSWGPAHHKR

[21] = target: Activin receptor type-1-like (Homo sapiens) (UniProt P37023); assay: Inhibition of recombinant human ALK1 (142 to end residues) at 10 uM using casein as substrate measured after 40 mins in presence of [gamma33P]ATP by scintillation counting method
[22] = target: Maternal embryonic leucine zipper kinase (Homo sapiens) (UniProt Q14680); assay: Inhibition of recombinant human MELK (1 to 340 residues) at 10 uM using KKLNRTLSFAEPG as substrate measured after 40 mins in presence of [gamma33P]ATP by scintillation counting method
[23] = target: Epidermal growth factor receptor (Homo sapiens) (UniProt P00533); assay: Inhibition of recombinant human EGFR (696 to end residues) at 10 uM using poly(Glu, Tyr) 4:1 as substrate measured after 40 mins in presence of [gamma33P]ATP by scintillation counting method
Chain of Epidermal growth factor receptor (Homo sapiens) (P00533 whole entry): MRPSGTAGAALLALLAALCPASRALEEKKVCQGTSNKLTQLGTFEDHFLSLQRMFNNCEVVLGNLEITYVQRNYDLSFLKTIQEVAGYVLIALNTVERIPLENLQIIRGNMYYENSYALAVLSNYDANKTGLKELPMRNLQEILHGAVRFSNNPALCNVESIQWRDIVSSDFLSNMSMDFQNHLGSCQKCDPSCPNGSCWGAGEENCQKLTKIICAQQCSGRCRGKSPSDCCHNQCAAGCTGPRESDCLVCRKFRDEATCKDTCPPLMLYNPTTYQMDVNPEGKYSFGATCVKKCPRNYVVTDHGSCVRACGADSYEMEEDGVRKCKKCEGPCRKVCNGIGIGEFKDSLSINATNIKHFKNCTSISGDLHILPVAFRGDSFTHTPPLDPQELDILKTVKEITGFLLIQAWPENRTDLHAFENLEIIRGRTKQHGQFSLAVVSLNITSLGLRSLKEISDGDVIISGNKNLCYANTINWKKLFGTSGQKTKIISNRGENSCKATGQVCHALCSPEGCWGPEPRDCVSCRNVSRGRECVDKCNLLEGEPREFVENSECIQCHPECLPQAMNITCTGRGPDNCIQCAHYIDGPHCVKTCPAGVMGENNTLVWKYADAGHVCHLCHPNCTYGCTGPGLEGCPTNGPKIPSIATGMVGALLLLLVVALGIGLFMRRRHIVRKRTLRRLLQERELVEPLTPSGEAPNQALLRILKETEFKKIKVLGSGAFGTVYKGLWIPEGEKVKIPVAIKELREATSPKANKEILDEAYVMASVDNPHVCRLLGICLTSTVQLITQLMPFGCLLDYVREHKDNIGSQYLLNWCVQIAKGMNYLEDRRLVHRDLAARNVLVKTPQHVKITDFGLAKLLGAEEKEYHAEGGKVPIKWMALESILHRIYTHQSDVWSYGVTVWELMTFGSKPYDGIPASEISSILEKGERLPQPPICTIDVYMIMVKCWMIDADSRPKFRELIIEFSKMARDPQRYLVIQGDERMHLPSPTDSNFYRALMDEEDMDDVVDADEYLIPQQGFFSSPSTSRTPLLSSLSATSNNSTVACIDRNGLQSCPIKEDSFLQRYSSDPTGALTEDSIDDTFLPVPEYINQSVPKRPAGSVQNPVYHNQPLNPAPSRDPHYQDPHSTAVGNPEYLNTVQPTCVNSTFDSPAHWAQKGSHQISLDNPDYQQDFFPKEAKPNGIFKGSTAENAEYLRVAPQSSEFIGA

CN1C[C@H](Nc2nc3cc[nH]c3c(=O)n2C)C[C@H](c2ccc3c(c2)OCCO3)C1
inhibition [1]: inactive | bioavailability [2]: 52% | inhibition (Mus musculus [3]): inactive | inhibition [4]: inactive | inhibition [5]: inactive | inhibition [6]: inactive | Activity [7]: inactive | inhibition [8]: inactive | inhibition [9]: inactive | Activity [10]: inactive | inhibition [11]: inactive | inhibition (Mus musculus [12]): inactive | inhibition [13]: inactive | inhibition [14]: inactive | inhibition [15]: inactive | inhibition [16]: inactive | ΔTm [17]: 1.9 °C | inhibition (Homo sapiens): inactive | inhibition [18]: inactive | inhibition [19]: inactive | inhibition [20]: inactive | inhibition [21]: inactive | inhibition [22]: inactive | inhibition [23]: inactive
